A short description of series [1]: Drug uptake in Sprague-Dawley rat brain at 10 mg/kg, iv measured at 2 hrs. The series is classed as ADME, organism-based. Also noted: dose 10 mg/kg, route intravenous. As to conditions: read-out: Drug uptake. The method, boiled down:
(§1)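 Rats fasted 12 h, then dosed orally by gavage or by bolus tail-vein injection at 2 ml/kg. Compound given as a 5 mg/ml solution in N-methyl-2-pyrrolidone/Tween 80/water (1:2:7). Samples taken at various times (n = 5) and stored at −70 °C. Plasma deproteinized with acetonitrile containing carbamazepine internal standard, then quantified by LC-MS/MS.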

The nature of series [2]: Apparent volume of distribution at steady state in Sprague-Dawley rat at 10 mg/kg, iv. The series is classed as ADME, organism-based. On the set-up: dose 10 mg/kg, route intravenous. As to conditions: in vivo, read-out: Vdss(app). The method, boiled down: as §1
Series [3] is described as follows: Terminal half life in Sprague-Dawley rat at 10 mg/kg, po. The series is classed as ADME, organism-based. On the set-up: dose 10 mg/kg, route oral. As to conditions: in vivo, read-out: beta t1/2. In a few lines: as §1
Series [4] has as its system Mus musculus. Briefly: Antiobesity activity in B6.V/J ob/ob mouse assessed as change in brain weight at 25 mg/kg, po bid measured after 14 days (reference value: 0.340 +/- 0.017 g). The series is classed as functional.
Series [5] concerns Mus musculus. Briefly: Antiobesity activity in B6.V/J ob/ob mouse assessed as reduction of food intake at 25 mg/kg, po qd measured after 14 days. The series is classed as functional, organism-based. Also noted: dose 25 mg/kg. The method, boiled down:
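Male ob/ob mice (B6.V-Lep^ob/J) received oral doses once daily for 14 days, with vehicle control. Food intake and body weight gain were followed.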

The subject of series [6] is Mus musculus. Briefly: Antiobesity activity in B6.V/J ob/ob mouse assessed as inhibition of food intake at 12.5 mg/kg, ip measured up to 12 hrs relative to vehicle-treated control. The series is classed as functional. The note with it: route intraperitoneal. The method, boiled down:
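Male mice were acclimated 1 week at 23 ± 3 °C and 50 ± 20% humidity, then fasted 24 h. They were dosed once intraperitoneally with vehicle or compound: 50 mg/kg in C57BL/6, or 12.5, 25 or 50 mg/kg in B6.V-Lep^ob/J. Food intake was measured at 2, 6 and 12 h versus vehicle control.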

A further series concerns the target D(3) dopamine receptor (Homo sapiens, UniProt P35462). Briefly: Displacement of [3H]-methylspiperone from dopamine D3 receptor (unknown origin) after 30 mins. In a few lines: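 Receptor membranes incubated at 27 °C, 60 min for D2L and 30 min for D3, with [3H]methylspiperone (0.2 nM for D2L, 0.25 nM for D3) and test compound at a range of concentrations. Buffer was 50 mM Tris-HCl pH 7.4, 10 mM MgCl2, 1 mM EDTA, 120 mM NaCl. Nonspecific binding defined with haloperidol (D2) or GR103691 (D3). IC50 obtained by nonlinear regression.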
For orientation: Displacement assays read how much labelled ligand stays bound in the presence of the test substance.

These results are taken from ChEMBL document CHEMBL2390866, “Novel pyrimidoazepine analogs as serotonin 5-HT(2A) and 5-HT(2C) receptor ligands for the treatment of obesity” (Eur J Med Chem, 2013).

As a reminder, the inhibition in vivo is how much of the control response was suppressed. Broadly, the pIC50 is the negative decadic logarithm of the IC50, by convention in mol/L. Higher therefore signals a low IC50.

Each structure is given as a SMILES string. pIC50: −log10 of the molar value. Calls of active or inactive are those of the source. The calls are words filed in the database; no cut-off is given here.

Chain of D(3) dopamine receptor (P35462 whole entry): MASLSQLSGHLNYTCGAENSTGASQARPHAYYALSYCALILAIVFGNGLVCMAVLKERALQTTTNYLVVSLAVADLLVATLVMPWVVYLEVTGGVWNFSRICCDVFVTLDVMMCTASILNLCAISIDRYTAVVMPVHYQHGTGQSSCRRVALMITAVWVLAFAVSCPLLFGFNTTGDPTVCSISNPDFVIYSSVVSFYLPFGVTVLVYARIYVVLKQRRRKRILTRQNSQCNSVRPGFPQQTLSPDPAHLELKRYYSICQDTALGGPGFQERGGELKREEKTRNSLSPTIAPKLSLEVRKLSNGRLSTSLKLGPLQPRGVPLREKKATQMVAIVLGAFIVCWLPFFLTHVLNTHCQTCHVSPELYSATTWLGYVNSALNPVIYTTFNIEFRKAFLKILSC

With `Cl.Clc1cccc(Nc2nc(Cc3ccccc3)nc3c2CCNCC3)c1`, the concentration at 2 h in series [1] was 1480 ng/mL. The Vd in series [2] came to 17 L/kg. Besides, in series [3], the half-life was found to be 12.7 h. For the same compound, the Activity in the series with Mus musculus [4] was found to be 0.369 g. Moreover, the result in the series with Mus musculus [5] was inactive. For the same compound, the inhibition in vivo at 12.5 mg/kg in the series on Mus musculus [6] was 47.8%. Moreover, the pIC50 on D(3) dopamine receptor was 6.09.
